Measured values as given in ChEMBL document CHEMBL4428038, “Overcoming chloroquine resistance in malaria: Design, synthesis and structure-activity relationships of novel chemoreversal agents” (Eur J Med Chem, 2016).
≈ marks a conversion by molar mass, not a printed value. Calls of active or inactive are those of the source. The rule behind the calls is not given here.

What was measured:
Plasmodium falciparum [1] = test: Intrinsic antimalarial activity against chloroquine-resistant Plasmodium falciparum K1 isolate MRA-159 harboring CRT CVIET haplotype mutant assessed as reduction in parasite viability at 500 nM; format: functional, organism-based
[2] = Permeability of compound incubated for 6 hrs at pH 7.4 by PAMPA; format: ADME; conditions: read-out: Peff
Plasmodium falciparum K1 [3] = test: Inhibition of CRT CVIET haplotype mutant in Plasmodium falciparum K1 isolate MRA-159 infected in erythrocytes assessed as chloroquine-coumarin probe accumulation at 10 uM after 10 hrs by Hoechst 33342 staining based flow cytometry (reference value: 35.57 +/- 3.84%); format: cell-based; design: scale not given: the % may be the effect or the level left
In short: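 Infected erythrocyte cultures at 2.5% hematocrit and 7–12% parasitemia, synchronized to late-ring/early-trophozoite stage, were incubated with chloroquine-coumarin probe plus test agent for 10 h at 37 C. Cells were then washed, resuspended in PBS and read by flow cytometry (405 nm excitation, 450/50 filter). Hoechst-stained duplicate wells set parasitemia. Uptake = % infected erythrocytes fluorescent. Controls: PBS (negative), desipramine and parent compound (positive). ≥3 independent experiments; mean ± SEM.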

Plasmodium falciparum [4] = test: Intrinsic antimalarial activity against chloroquine-sensitive Plasmodium falciparum 3D7 isolate MRA-102 assessed as reduction in parasite viability at 500 nM; format: functional, organism-based
Plasmodium falciparum [5] = test: Intrinsic antimalarial activity against chloroquine-resistant Plasmodium falciparum NHP4559 harboring CRT K76T mutant assessed as reduction in parasite viability at 500 nM; format: functional, organism-based
Plasmodium falciparum [6] = test: Intrinsic antimalarial activity against chloroquine/artemisinin-resistant Plasmodium falciparum NHP4773 harboring CRT K76T mutant assessed as reduction in parasite viability at 500 nM; format: functional, organism-based
Plasmodium falciparum [7] = test: Intrinsic antimalarial activity against chloroquine-resistant Plasmodium falciparum Dd2 isolate MRA-156 harboring CRT K76T mutant assessed as reduction in parasite viability at 500 nM; format: functional, organism-based
[8] = Resistance index, ratio of chloroquine IC50 for chloroquine-resistant Plasmodium falciparum K1 isolate MRA-159 CRT CVIET haplotype mutant to chloroquine IC50 for chloroquine-sensitive Plasmodium falciparum 3D7 isolate MRA-102 at 500 nM
In short: (§1)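 Chloroquine IC50 was measured with the chemoreversal agent fixed at 500 nM in K1 or 7G8 and in sensitive 3D7 (means, n = 3). The resistance ratio is the chloroquine IC50 in K1 or 7G8 divided by the chloroquine IC50 in 3D7.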

TAMH = test: Cytotoxicity against TAMH assessed as reduction in cell viability by CellTiter-Glo assay; format: cell-based; conditions: Mus musculus
In short: (§2)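 For TAMH (hepatocyte line) and AC10 (cardiomyocyte line), viability was read by ATP luminescence (CellTiter-Glo), and the value reported is IC50.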

[9] = test system: T1, Chloroquine resistance transporter (Plasmodium falciparum), Q9N623 [K76T]; test: Inhibition of CRT K76T mutant in chloroquine-resistant Plasmodium falciparum NHP4559 assessed as reversal of chloroquine resistance by measuring reduction in chloroquine IC50 at 500 nM relative to chloroquine alone
T1 sequence (whole entry): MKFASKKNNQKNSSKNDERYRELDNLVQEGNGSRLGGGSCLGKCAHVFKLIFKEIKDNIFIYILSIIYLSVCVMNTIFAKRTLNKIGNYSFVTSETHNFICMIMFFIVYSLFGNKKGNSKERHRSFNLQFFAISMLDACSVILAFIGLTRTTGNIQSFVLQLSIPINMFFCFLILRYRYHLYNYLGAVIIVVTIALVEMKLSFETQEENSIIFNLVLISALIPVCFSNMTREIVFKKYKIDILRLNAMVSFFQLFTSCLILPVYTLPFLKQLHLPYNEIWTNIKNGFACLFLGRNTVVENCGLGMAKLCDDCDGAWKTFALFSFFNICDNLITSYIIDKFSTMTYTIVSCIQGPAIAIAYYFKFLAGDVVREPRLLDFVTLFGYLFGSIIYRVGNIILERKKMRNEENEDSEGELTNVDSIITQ

[10] = test system: T1, Chloroquine resistance transporter (Plasmodium falciparum), Q9N623 [K76T]; test: Inhibition of CRT K76T mutant in chloroquine-resistant Plasmodium falciparum Dd2 isolate MRA-156 assessed as reversal of chloroquine resistance by measuring reduction in chloroquine IC50 at 500 nM relative to chloroquine alone
Plasmodium falciparum [11] = test: Intrinsic antimalarial activity against chloroquine-sensitive Plasmodium falciparum HB3 isolate MRA-155 assessed as reduction in parasite viability at 500 nM; format: functional, organism-based
Plasmodium falciparum K1 [12] = test: Inhibition of CRT CVIET haplotype mutant in chloroquine-resistant Plasmodium falciparum K1 isolate MRA-159 assessed as reversal of chloroquine resistance by measuring reduction in chloroquine IC50 at 500 nM relative to chloroquine alone
[13] = Aqueous kinetic solubility of compound in pH 7.4 solution incubated for 24 hrs; format: physicochemical; conditions: for solubility kinetic at 24 h: aqueous solution pH 7.4, pH 7.4, read-out: Kinetic_solubility
[14] = Inhibition of CRT CVIET haplotype mutant in Plasmodium falciparum K1 isolate MRA-159 infected in erythrocytes assessed as reversal of chloroquine resistance by measuring reduction in chloroquine IC50 by Hoechst 33342 staining based flow cytometry; format: cell-based
In short: (§3)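 Chloroquine IC50 was determined in the presence of a fixed 500 nM chemoreversal agent, against chloroquine alone. The RMI is the ratio of chloroquine IC50 with agent to chloroquine IC50 alone. Mean of n = 3; two-tailed t test versus chloroquine without agent.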

[15] = test system: Plasmodium falciparum 7G8; test: Inhibition of CRT SVMNT haplotype mutant in intermediate chloroquine-resistant Plasmodium falciparum 7G8 isolate MRA-154 t assessed as reversal of chloroquine resistance by measuring reduction in chloroquine IC50 at 500 nM relative to chloroquine alone
Plasmodium falciparum [16] = test: Intrinsic antimalarial activity against chloroquine/artemisinin-resistant Plasmodium falciparum ARS233 harboring CRT K76T mutant assessed as reduction in parasite viability at 500 nM; format: functional, organism-based
[17] = Therapeutic index, ratio of IC50 for TAMH to EC50 for chloroquine-resistant Plasmodium falciparum K1 isolate MRA-159 CRT CVIET haplotype mutant; format: toxicity; conditions: mouse, TAMH cells; read-out: Ratio IC50/EC50
In short: (§4)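 Host-cell IC50 was measured by ATP-luminescence viability assay in TAMH hepatocytes (mean of n = 4 independent determinations) or AC10 cardiomyocytes. Each IC50 was divided by the K1 EC50, the concentration of chemoreversal agent that halves the chloroquine concentration needed for 50% parasite inhibition.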

[18] = test system: T1, Chloroquine resistance transporter (Plasmodium falciparum), Q9N623 [K76T]; test: Inhibition of CRT K76T mutant in chloroquine/artemisinin-resistant Plasmodium falciparum ARS233 assessed as reversal of chloroquine resistance by measuring reduction in chloroquine IC50 at 500 nM relative to chloroquine alone
[19] = Resistance index, ratio of chloroquine IC50 for intermediate chloroquine-resistant Plasmodium falciparum 7G8 isolate MRA-154 CRT SVMNT haplotype mutant to chloroquine IC50 for chloroquine-sensitive Plasmodium falciparum 3D7 isolate MRA-102 at 500 nM; in short: as §1
Plasmodium falciparum [20] = test: Potentiation of chloroquine-induced antimalarial activity against chloroquine-sensitive Plasmodium falciparum 3D7 isolate MRA-102 assessed as reduction in chloroquine IC50 at 500 nM relative to chloroquine alone; format: functional
Plasmodium falciparum [21] = test: Potentiation of chloroquine-induced antimalarial activity against chloroquine-sensitive Plasmodium falciparum HB3 isolate MRA-155 assessed as reduction in chloroquine IC50 at 500 nM relative to chloroquine alone; format: functional
Plasmodium falciparum [22] = test: Intrinsic antimalarial activity against intermediate chloroquine-resistant Plasmodium falciparum 7G8 isolate MRA-154 harboring CRT SVMNT haplotype mutant assessed as reduction in parasite viability at 500 nM; format: functional, organism-based
[23] = Permeability of compound incubated for 16 hrs at pH 7.4 by PAMPA; format: ADME; conditions: read-out: Peff
Plasmodium falciparum [24] = test: Intrinsic antimalarial activity against chloroquine/artemisinin-resistant Plasmodium falciparum ARS272 harboring CRT K76T mutant assessed as reduction in parasite viability at 500 nM; format: functional, organism-based
[25] = test system: T1, Chloroquine resistance transporter (Plasmodium falciparum), Q9N623 [K76T]; test: Inhibition of CRT K76T mutant in chloroquine/artemisinin-resistant Plasmodium falciparum ARS272 assessed as reversal of chloroquine resistance by measuring reduction in chloroquine IC50 at 500 nM relative to chloroquine alone
[26] = test system: T1, Chloroquine resistance transporter (Plasmodium falciparum), Q9N623 [K76T]; test: Inhibition of CRT K76T mutant in chloroquine/artemisinin-resistant Plasmodium falciparum NHP4773 assessed as reversal of chloroquine resistance by measuring reduction in chloroquine IC50 at 500 nM relative to chloroquine alone
[27] = Solubility of compound in DMSO at 10 uM; format: physicochemical
In short: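 Solubility judged under the probe-3 uptake assay conditions. DMSO stocks were stored in aliquots and diluted to working concentration with PBS, protected from light. The compound was added to K1 parasite cultures (2.5% hematocrit, late-ring/early-trophozoite stage) with 6 of fluorescent CQ probe and incubated for 10 h at 37 °C.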

[28] = Cytotoxicity against human AC10 cells assessed as reduction in cell viability by CellTiter-Glo assay; format: cell-based; in short: as §2
[29] = Therapeutic index, ratio of IC50 for human AC10 cells to EC50 for chloroquine-resistant Plasmodium falciparum K1 isolate MRA-159 CRT CVIET haplotype mutant; format: toxicity; conditions: read-out: Ratio IC50/EC50; in short: as §4
[30] = Inhibition of CRT CVIET haplotype mutant in chloroquine-resistant Plasmodium falciparum K1 isolate MRA-159 assessed as reversal of chloroquine resistance by measuring reduction in chloroquine IC50 relative to chloroquine alone; in short: as §3

SMILES | Activity (Plasmodium falciparum [1]) | Activity (Plasmodium falciparum K1 [3]) | Activity (Plasmodium falciparum [4]) | Activity (Plasmodium falciparum [5]) | Activity (Plasmodium falciparum [6]) | Activity (Plasmodium falciparum [7]) | Ratio IC50 [8] | Ratio IC50 [9] | Ratio IC50 [10] | Activity (Plasmodium falciparum [11]) | Ratio IC50 (Plasmodium falciparum K1 [12]) | Ratio IC50 [15] | Activity (Plasmodium falciparum [16]) | Ratio IC50 [18] | Ratio IC50 [19] | Ratio IC50 (Plasmodium falciparum [20]) | Ratio IC50 (Plasmodium falciparum [21]) | Activity (Plasmodium falciparum [22]) | Activity (Plasmodium falciparum [24]) | Ratio IC50 [25] | other results
Ic1ccccc1CN[C@@H]1C2CCN(CC2)[C@@H]1C(c1ccccc1)c1ccccc1 | inactive | 80.5% | inactive | inactive | inactive | inactive | 5 | 0.28 | 0.37 | inactive | 0.26 | 0.59 | inactive | 0.2 | 3.4 | 1.07 | 1.09 | inactive | inactive | 0.26 | Papp at 6 h [2]: 10.4 ×10⁻⁶ cm/s; IC50 (TAMH): 17200 nM; solubility kinetic at 24 h [13]: 31 µg/mL (≈ 61 µM); EC50 [14]: 98 nM; selectivity ratio [17]: 175; Papp at 16 h [23]: 8.24 ×10⁻⁶ cm/s; Ratio IC50 [26]: 0.27
CN1CCN(C2Cc3ccccc3Sc3ccccc32)CC1 (stereo unspecified) | – | – | – | – | – | – | – | – | – | – | – | – | – | – | – | – | – | – | – | – | solubility [27]: Insoluble
CC(C)(C)OC(=O)N1CCN(C2Cc3ccccc3Sc3ccccc32)CC1 (stereo unspecified) | – | – | – | – | – | – | – | – | – | – | – | – | – | – | – | – | – | – | – | – | solubility [27]: Insoluble
CN(C)C(=O)C(CCN1CCC(O)(c2ccc(Cl)cc2)CC1)(c1ccccc1)c1ccccc1 [LOPERAMIDE] | inactive | 87.6% | inactive | inactive | inactive | inactive | 14 | 0.79 | 0.82 | inactive | 0.74 | 0.59 | inactive | 0.64 | 3.4 | 1.08 | 1.04 | inactive | inactive | 0.75 | Papp at 6 h [2]: 16 ×10⁻⁶ cm/s; Kinetic_solubility ([13]; buffer, pH 7.4, 24 h): 410 µg/mL; EC50 [14]: 685 nM; Papp at 16 h [23]: 12.5 ×10⁻⁶ cm/s; Ratio IC50 [26]: 0.64
CN1CCN(C2Cc3ccccc3Sc3ccc(Cl)cc32)CC1 (stereo unspecified) [CLOROTEPINE] | inactive | 82.8% | inactive | inactive | inactive | inactive | 18.1 | 1.09 | 0.98 | inactive | 0.94 | 1.12 | inactive | 0.87 | 6.4 | 1.07 | 1.04 | inactive | inactive | 1.05 | solubility kinetic at 24 h [13]: 34.9 µg/mL (≈ 101 µM); EC50 [14]: 1270 nM; Ratio IC50 [26]: 0.87
NC(=O)C(CCN1CCC(O)(c2ccc(Cl)cc2)CC1)(c1ccccc1)c1ccccc1 | inactive | 73.5% | inactive | inactive | inactive | inactive | 14.8 | 1.01 | 1.16 | inactive | 0.89 | 1.25 | inactive | 0.91 | 6.2 | 1.23 | 1.06 | inactive | inactive | 0.94 | Papp at 6 h [2]: 0.65 ×10⁻⁶ cm/s; IC50 (TAMH): 101000 nM; IC50 [28]: 45200 nM; solubility kinetic at 24 h [13]: > 450 µg/mL; selectivity ratio [29]: 94; selectivity ratio [17]: 210; Papp at 16 h [23]: 1.78 ×10⁻⁶ cm/s; EC50 [30]: 482 nM; Ratio IC50 [26]: 0.96
